Screening data from PubChem.
HUVEC prolif 384: inhibitors of HUVEC proliferation, primary screen, cell-based, 384-well. viability, % at 10 µM (by protocol). CellTiter-Glo luminescence, 72 h; hits give low values. actives 1.1% (n = 86,000);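 active = viability at or below 30%; inactive = viability above 30%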;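 note: 100% = median luminescence of DMSO-only cell control wells on each plate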
HCT116 PTEN-null: growth suppression of PTEN-null HCT116, primary screen, cell-based, CellTiter-Glo. HCT116 PTEN-null viability, 60 h; hits give low values. viability, % at 10 µM. actives 1.2% (n = 140,000). AID 827, 2007;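 active = viability at or below a set limit, 4 SD under the median of all tested compounds, cut at about 3.7% in these data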;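 note: PTEN knockout HCT116 line with beta catenin targeted HCT116 as companion control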
Fibroblast inh: antiproliferative effect on LL 47 fibroblasts – human, LL 47 cells, CellTiter-Glo luminescence, primary screen; actives 1.1% (n = 85,000); LL 47 human lung fibroblast viability, ATP luminescence; hits give low values; viability, % at 10 µM;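 active = viability at or below 50% in the single dose screen; inactive = viability above 50%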;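 note: compound exposure lasted 72 h before the ATP readout; 100% = median luminescence of untreated cell-only wells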
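Test system: LL 47 human lung fibroblasts / Incubation: 72 h compound exposure at 37 °C after overnight plating / Technique: luminescent ATP detection, CellTiter-Glo / Compound dosing: 0.1% DMSO in all compound wells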
Cav32 inh: Cav3.2 calcium influx blockers – cell-based, Fluo-4 calcium fluorescence, FDSS, MLSMR library, primary screen; Voltage-dependent T-type calcium channel subunit alpha-1H (Homo sapiens), O95180; Cav3.2-expressing cells; hits give low values; B-score at 10 µM; actives 4% (n = 100,000); AID 449739, 2010;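 active = single-dose well whose peak fluorescence ratio is a statistical outlier from its plate by either plate-standardised score or position-corrected B-score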
bCat KO growth: primary screen for growth suppressors in beta-catenin knockout HCT116 cells (colon tumor, human). HCT116 beta-catenin knockout viability, CellTiter-Glo, 60 h; hits give low values. viability, % at 10 µM. actives 1.5% (n = 140,000). AID 818, 2007;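 active = viability at or under a set limit, the compound median less 4 SD, cut at about 6% in these data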;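 note: 0% = Hyamine 1622 control at 20 µM and 100% = untreated cell control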
H69AR growth 86K: proliferation blockers of H69AR lung cancer cells, primary screen, cell-based, human, 86K library; H69AR lung tumor viability, ATP luminescence, 72 h; hits give low values; viability, % at 10 µM; actives 6% (n = 85,000);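 active = viability at or below 40%; inactive = viability above 40%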;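 note: multidrug resistant small cell line overexpressing MRP-1 efflux transporter; 100% = mean luminescence of untreated control wells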
The depositor's hits bear a star; . = not tested or not shown. The list is not random: actives were taken first. Their share in the collection is about 7.1%.

SMILES	HUVEC prolif 384	HCT116 PTEN-null	Fibroblast inh	Cav32 inh	bCat KO growth	H69AR growth 86K
N#CC1=C(N)n2c(s/c(=C\c3ccco3)c2=O)=C(C#N)C1c1ccco1 (stereo not drawn)	74.6	89.7	92.2	-0.171	91.0	38.5*
CN1/C(=N\O)c2cccc3cccc1c23	76.0	98.5	94.7	-4.38*	92.0	100.5
c1ccc(CSc2nnc(-c3c[nH]c4ccccc34)o2)cc1	27.2*	62.6	106.2	-0.0295	71.5	96.7
O=C(NNC(=O)c1ccc(SCC2CCCO2)c([N+](=O)[O-])c1)c1ccc(Cl)c([N+](=O)[O-])c1 (stereo not drawn)	64.3	81.9	63.0	0.383	76.5	6.1*
C=CCC1(C#N)C(SC)=NC2=C(C(=O)CC(C)(C)C2)C1c1ccc(Br)cc1 (stereo not drawn)	.	33.4	.	.	43.4	.
COc1ccc(-c2csc3nc(C)n(-n4cccc4)c(=O)c23)cc1OC	68.5	99.1	80.2	-0.584	91.0	98.3
Cc1ccc(C)c(OCC(=O)Nc2ccc3c(c2)OCO3)c1C	87.6	70.7	94.8	-4.66	70.3	21.4*
Cc1cc(C)cc(NC(=O)CSc2nc3c(c(=O)[nH]2)CN(Cc2ccc(F)cc2)CC3)c1	.	84.8	.	.	94.6	.
CC(=O)c1nn(-c2ccc(Br)cc2)cc1C(=O)c1ccccc1	.	74.0	.	.	57.8	.
O=C(CSc1n[nH]c(=O)n1C1CC1)Nc1cc(Cl)ccc1Oc1ccccc1	77.7	12.8	101.2	-6.03*	9.5	62.0
Cc1ccc(Cn2ccc(NC(=O)c3c(-c4ccccc4Cl)noc3C)n2)cc1	92.6	96.2	104.7	-5.52*	98.7	97.8
Cc1ccc(SCC(=O)N(Cc2nc(-c3ccccc3)no2)C(C)C)cc1	104.6	67.5	91.9	-2.67	81.1	94.2
O=C(CC(c1ccccc1)c1ccccc1)Nc1ccc2c(c1)OCCO2	91.8	61.9	99.8	-3.59*	61.7	76.9
COc1ccc(/C=N/Nc2snc(SC)c2C#N)cc1OC	64.2	58.0	82.7	0.0205	55.7	47.8
Cc1ccc(N=C(NOC(=O)c2ccccc2)c2nonc2N)c(C)c1	104.3	86.0	104.4	0.0168	94.2	100.7
CCN(CCCNC(=O)Cn1ncc2c(=O)oc3ccccc3c21)c1cccc(C)c1	92.2	89.2	95.2	.	87.9	57.8
O=C(Nc1ccc(-c2nc3ccccc3o2)c(O)c1)c1cc(-n2cnnc2)ccc1Cl	94.8	61.4	98.7	-0.015	82.3	21.2*
N#Cc1cnc(SCC(=O)NNC(=O)COc2cccc3ccccc23)nc1N	.	101.2	.	.	98.3	.
CCN(CCCNC(=O)CNC(=O)Cn1cnc2ccccc2c1=O)c1cccc(C)c1	92.8	90.6	95.5	-3.9*	93.7	76.8
Cc1nnc(-c2cnn(C)c2N)n1Cc1ccccc1	106.1	99.9	104.9	-5.12*	105.9	99.0
CC(C)c1nc2sc3c(=O)n(N)cnc3c2c2c1COC(C)(C)C2	.	80.2	.	.	91.5	.
O=S(=O)(c1ccc(Cl)cc1)N1CCC(N2CCOCC2)CC1	109.0	81.8	97.5	.	80.0	77.9
Cc1ccccc1OCC(=O)N(Cc1nc(-c2ccccc2)no1)C(C)C	99.5	82.6	86.6	-4.28*	93.5	94.5
COc1ccc(N2CCN(Cc3nc(N)nc(Nc4ccccc4OC)n3)CC2)cc1	97.5	96.4	103.1	-1.2	85.8	7.7*
COc1cccc(/C(O)=C/c2nc3ccc(C(=O)NCCc4cccc(C)c4)cc3[nH]c2=O)c1	.	4.2	.	.	7.5	.
SMILES	HUVEC prolif 384	HCT116 PTEN-null	Fibroblast inh	Cav32 inh	bCat KO growth	H69AR growth 86K
O=C(/C=C/NNC(=O)c1ccccc1)c1ccc(Br)cc1	73.5	99.1	59.1	-3.58	90.0	34.2*
COCCn1c(=NC(=O)c2nc3ccccc3s2)sc2cc(S(C)(=O)=O)ccc21	.	75.2	.	.	80.2	.
O=C(Nc1cccc(-c2cnc3ccccc3n2)c1)c1cccc(NC(=O)c2ccco2)c1	16.6*	70.9	34.9*	-3.47	75.2	8.1*
CC1(C)C(C=C(Cl)Cl)C1C(=O)N1CCN(c2ccccc2)CC1 (stereo not drawn)	115.2	67.3	96.2	-4.93*	67.5	88.2
CCOC(=O)Cc1nnc(Nc2ccc(C)cc2C)c2ccccc12	.	105.6	.	.	95.2	.
CCSc1nc2ccccc2n1Cc1ccccc1F	104.7	70.2	99.4	-4.97*	73.8	84.7
C=CCn1c(CCNC(=O)c2ccccc2F)nnc1SCC(=O)Nc1nc2ccccc2s1	93.5	84.2	104.8	-1.68	83.5	90.4
COc1ccc2c(c1)c(=O)oc1cc(O)ccc12	.	.	.	1.25	.	.
COc1ccc(Br)cc1CN(C)CC(=O)Nc1c(Cl)cccc1Cl	.	74.0	.	.	74.3	.
COc1cccc(NC(=O)C2CCCN(S(=O)(=O)c3cccc4cccnc34)C2)c1 (stereo not drawn)	88.2	73.1	103.7	0.0572	64.3	82.0
CCOC(=O)CSc1nc2ccccc2c(=O)[nH]1	94.0	94.4	99.4	1.06	92.9	94.0
Cc1ccc(-n2c(Cc3cccn3C)nnc2SCC(=O)NC2CCCCC2)cc1	88.1	91.7	99.5	-1.77	95.4	87.6
COc1ccc(N2CCN(C(=O)COc3ccc(Cl)cc3Cl)CC2)cc1	105.1	94.3	101.7	.	100.8	99.7
COc1ccc(OC)c(C(c2nnnn2C2CCCC2)N2CCN(c3ccccc3F)CC2)c1 (stereo not drawn)	115.9	37.4	88.8	-6.07*	44.7	84.8
COc1ccc(N2C(=O)CC(Sc3nc(C)cc(C)c3C#N)C2=O)cc1 (stereo not drawn)	84.6	84.8	103.7	-0.35	84.0	79.4
OC(Cn1ccnc1)c1ccc(Cl)cc1Cl (stereo not drawn)	86.8	100.3	98.3	0.214	94.1	93.3
Cc1ccc(S(=O)(=O)N2CCC(C(=O)OCc3ccc([N+](=O)[O-])cc3)CC2)cc1	.	79.7	.	.	91.5	.
CCOC(=O)/C(C#N)=C\C1=C(N2CCCC2)CC(C)(C)OC1	93.9	104.1	101.4	0.499	88.0	52.5
O=C(NCCc1nc2ccccc2[nH]1)/C(=C/c1ccc2c(c1)OCO2)NC(=O)c1ccc(Cl)cc1Cl	.	84.9	.	.	88.0	.
O=C(CN(Cc1cccs1)C(=O)CSc1nnc(COc2ccccc2)o1)NC1CCCCC1	88.3	84.5	91.2	-0.224	82.8	39.5*
CCCOc1ccc(Br)cc1/C=N/O	104.2	90.5	99.6	-4.87*	97.3	83.4
O=C(Nc1ccccc1N1CCOCC1)c1ccccc1NS(=O)(=O)c1ccc(F)c(F)c1	.	.	.	-3.96*	79.4	.
COc1ccc(CNC(=O)Oc2ccccc2)cc1Cl	80.0	103.7	105.0	-5.19*	106.3	97.4
CCOC(=O)c1c(-c2ccc(C)cc2)csc1NC1=NS(=O)(=O)c2ccccc21	.	79.8	.	.	86.2	.
Cc1ccc2nc(NC(=O)CSc3nncc(=O)n3N)sc2c1	.	67.2	.	.	84.6	.
